# Source: PMC7953034 (Journal of Pesticide Science, 2021)
# Where two headings read alike, the source gives them in different places.
# Legend:
# DmNobo [1] = target: T1, DmNobo (Drosophila melanogaster, UniProt Q7JYX0); settings: crystal structure PDB ID: 6KEP; cited from earlier work
# DmNobo [2] = target: T1, DmNobo; assay: Crystal structures of DmNobo complexed with inhibitors; settings: for # of bound molecules in the H-site: crystal structure of DmNobo complex; for Conformational change of Phe39: apo vs compound-bound; for GSH requirement for binding: crystals soaked with or without GSH; for GS-conjugation: observed in crystal structure with GSH
# How it was run: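 DmNobo was expressed in E. coli BL21(DE3) from a pCold III construct and purified by GSH affinity and size-exclusion chromatography. Crystals were grown over 34% (v/v) PPG400, 80 mM Bis-Tris pH 6.4. They were soaked 2 days in 42.5% PPG400, 100 mM Bis-Tris pH 6.4 with 30 mM test compound, ±10 mM GSH, then flash-frozen. Synchrotron data were phased by molecular replacement using apo DmNobo. Contacts were defined as ≤4.0 Å.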
# DmNobo [3] = target: T1, DmNobo; assay: GST activity inhibition assay; format: biochemical
# How it was run: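 Recombinant DmNobo from E. coli was used. Test compounds were serially diluted two-fold in DMSO (stock series from 2.5 mM down), then premixed with enzyme and GSH before 3,4-DNADCF was added. The final mix was 100 mM sodium phosphate pH 6.5, 25 ng·mL⁻¹ DmNobo, 1 mM GSH, 0.005% Tween 20 and 1 µM substrate. Fluorescence of the conjugate (ex 485/em 538 nm) was read every 30 s for 3 min. Relative activity was activity with/without compound; IC50 was taken from duplicate assays, with SD.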
# of bound molecules in the H-site (DmNobo [2]),Conformational change of Phe39 (DmNobo [2]; crystal structure),GSH requirement for binding (DmNobo [2]),GS-conjugation (DmNobo [2]),IC50 (DmNobo [3]) [µM],Different conformations of the inhibitor in subunits A and B (DmNobo [2]; crystal structure),SMILES,# of bound molecules in the H-site (DmNobo [1]),"inhibitory activity against DmNobo (in words) (DmNobo [3]; GSH-conjugation activity, 3,4-DNADCF)"
# T1 sequence (Q7JYX0 whole entry): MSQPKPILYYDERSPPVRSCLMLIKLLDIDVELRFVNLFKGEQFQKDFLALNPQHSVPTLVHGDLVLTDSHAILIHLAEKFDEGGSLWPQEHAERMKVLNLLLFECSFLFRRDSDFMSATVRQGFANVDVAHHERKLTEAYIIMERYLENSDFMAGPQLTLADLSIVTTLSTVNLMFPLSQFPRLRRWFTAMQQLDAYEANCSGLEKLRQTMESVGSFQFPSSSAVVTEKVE
,,,,,,"C[C@]12CC[C@@H]3c4ccc(O)cc4CC[C@H]3[C@@H]1CC[C@@H]2O [17β-Estradiol, 17β-estradiol]",1,
1,YES,GSH-dependent and YES,YES,6.72 ± 1.48,,"COc1cccc(C2=NC(C)(C)NC(c3cc(Br)ccc3O)C2)c1 (stereo not drawn) [TDP011, 4-bromo-2-[4-(3-methoxyphenyl)-2,2-dimethyl-5,6-dihydro-1H-pyrimidin-6-yl]phenol]",,
1,YES,GSH-dependent and YES,YES,3.1 ± 0.77,,"O=C1CS(=O)(=O)N(Cc2ccc(F)cc2)c2ccsc21 [TDP012, 1-(4-fluorobenzyl)-1H-thieno[3,2-c][1,2]thiazin-4(3H)-one 2,2-dioxide]",,
1,YES,,,8.94 ± 1.65,YES,"Cc1ccc(C(C)(C)C)cc1S(=O)(=O)Nc1ccccc1C(=O)O [TDP013, 2-(5-tert-butyl-2-methyl-benzenesulfonylamino)-benzoic acid]",,
2,YES,GSH-dependent and YES,YES,3.32 ± 0.81,,"Nc1ccc(N2CCc3sccc3C2)nc1 [TDP015, 6-(6,7-dihydrothieno[3,2-c]pyridin-5(4H)-yl)-3-pyridinamine]",,
1,,,YES,> 1000,,"CC1(C)CC(=O)CC(=O)C1 [TDP045, 5,5-dimethyl-1,3-cyclohexanedione]",,did not exhibit a strong inhibitory activity
